Data as given in ChEMBL document CHEMBL1153722, “Design, synthesis, and characterization of peptide-based rab geranylgeranyl transferase inhibitors” (J Med Chem, 2009).
Values joined by “and” are separate entries in the source; they are usually repeats but may differ in a detail not shown here. Identical values can stand only once. Square brackets hold non-standard residues; d marks the D form. Peptide text beside a SMILES is read from it. * marks the point of attachment. NMeY = CN[C@@H](Cc1ccc(O)cc1)C(=O)O; Hydrocinnamoyl = O=C(CCc1ccccc1)*; Palmitoyl = CCCCCCCCCCCCCCCC(=O)*; NMeF = CN[C@@H](Cc1ccccc1)C(=O)O; Undecanoyl = CCCCCCCCCCC(=O)*; pGlu = O=C1CC[C@@H](C(=O)O)N1; Ac6c = NC1(C(=O)O)CCCCC1; Cbz = O=C(OCc1ccccc1)*; NHBn = c1ccc(CN*)cc1

Species: Rattus norvegicus
Experiment: Inhibition of rat recombinant Rab geranylgeranyltransferase at 100 uM in presence of canine Rab7 and rat REP1 NBD-FPP based continuous fluorimetric assay
Method in brief: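 Continuous fluorometric assay in 96/384-well format: 3 μM Rab7, 3 μM REP1, 9 μM NBD-FPP and 400 nM RabGGTase, with or without inhibitor. […] IC50 was calculated from three independent measurements.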

SMILES	inhibition
NC(=O)CC[C@H](NC(=O)[C@H](Cc1ccccc1)NC(=O)[C@H](CO)NC(=O)CCc1ccccc1)C(N)=O (Hydrocinnamoyl-Ser-Phe-Gln-NH2)	106%
CCCCCCCCCCC(=O)N[C@@H](Cc1c[nH]cn1)C(=O)N[C@@H](Cc1cnc[nH]1)C(=O)N[C@@H](Cc1ccc(O)cc1)C(=O)NCC(O)CO (some centres undefined)	65%
CCCCCCCCCCCOC(=O)[C@H](CO)NC(=O)CNC(=O)[C@H](CO)NC(=O)/C=C/c1ccc(F)cc1	70%
CCCCCCCCCCCOc1ccc(C(=O)N[C@@H](Cc2c[nH]cn2)C(=O)N[C@@H](Cc2ccc(O)cc2)C(=O)N[C@@H](Cc2ccccc2)C(=O)OCCN)cc1	74%
O=C(N[C@@H](CO)C(=O)N[C@@H](Cc1ccccc1)C(=O)N[C@@H](CO)C(=O)O)C(Br)C(Br)c1ccc(F)cc1 (some centres undefined)	92%
CCCCCCCCCCCNC(=O)[C@H](Cc1ccc(O)cc1)NC(=O)CNC(=O)[C@H](Cc1ccc(O)cc1)NC(=O)CCc1ccc(F)cc1	88%
C[C@@H](NC(=O)CCc1ccccc1)C(=O)N[C@@H](Cc1ccccc1)C(=O)N[C@@H](CCC(=O)O)C(=O)Nc1cccc(Br)n1	100%
C[C@@H](NC(=O)CCc1ccccc1)C(=O)N[C@@H](Cc1ccccc1)C(=O)N[C@@H](CCC(N)=O)C(=O)NC1CCCCC1	44%
COC(=O)[C@H](Cc1ccc(O)cc1)NC(=O)CNC(=O)[C@H](Cc1ccc(O)cc1)NC(=O)CCc1ccc(F)cc1	90%
O=C(CCNC(=O)[C@H](Cc1c[nH]cn1)NC(=O)OCc1ccccc1)N[C@@H](Cc1ccc(O)cc1)C(=O)O	90%
CCCCCCCCCCC(=O)N[C@@H](Cc1c[nH]cn1)C(=O)N[C@@H](Cc1c[nH]cn1)C(=O)N[C@@H](Cc1ccc(O)cc1)C(=O)O (Undecanoyl-His-His-Tyr-OH)	51%
CC(C)C[C@H](NC(=O)[C@@H]1CCC(=O)N1)C(=O)N[C@@H](CCCCN)C(=O)NC1(C(=O)O)CCCCC1 ([pGlu]LK[Ac6c]-OH)	102% and 98%
CC(C)CCNC(=O)[C@H](Cc1ccccc1)NC(=O)[C@H](Cc1ccccc1)NC(=O)[C@H](CC(C)C)NC(=O)/C=C/c1ccccc1	92%
O=C(CNC(=O)c1csc(-c2ccccc2)n1)N[C@@H](Cc1ccccc1)C(=O)N[C@@H](Cc1cn(C(c2ccccc2)(c2ccccc2)c2ccccc2)cn1)C(=O)O	71%
CON(C)C(=O)[C@H](CC(C)C)NC(=O)[C@H](COC(C)(C)C)NC(=O)[C@H](Cc1ccccc1)NC(=O)/C=C/c1ccc(F)cc1	94%
CC(C)C[C@H](NC(=O)[C@@H]1CCCN1C(=O)/C=C/c1ccccc1)C(=O)N[C@@H](Cc1ccccc1)C(=O)NCc1ccc(F)cc1F	26%
CCCCCCCCCCCC(=O)N[C@@H](Cc1ccc(O)cc1)C(=O)N[C@@H](Cc1c[nH]cn1)C(=O)N[C@@H](Cc1ccc(O)cc1)C(=O)Nc1ccccc1N	42%
Cc1ccc(C(=O)OC[C@H](NC(=O)CNC(=O)[C@H](COC(=O)c2ccc(C)nc2)NC(=O)c2coc(-c3ccccc3)n2)C(=O)O)cn1	100%
CCC/C=C\c1ccccc1/C=C/C(=O)N[C@H](Cc1ccc(O)cc1)C(=O)N(C)[C@@H](Cc1ccc(OC)cc1)C(=O)N(C)[C@@H](Cc1ccccc1)C(=O)OCc1c[nH]c(=O)[nH]c1=O	75%
C[C@@H](O)[C@H](NC(=O)C(Br)C(Br)c1ccccc1)C(=O)N[C@@H](Cc1ccccc1)C(=O)N[C@@H](CCC(N)=O)C(=O)Nc1nccs1 (some centres undefined)	93%

SMILES	inhibition
COC(=O)[C@H](CC(C)C)NC(=O)[C@H](COC(C)(C)C)NC(=O)[C@H](Cc1ccccc1)NC(=O)CCc1ccccc1	81%
COC(=O)[C@H](CCC(N)=O)NC(=O)[C@H](Cc1ccccc1)NC(=O)[C@H](CO)NC(=O)CCc1ccccc1 (Hydrocinnamoyl-Ser-Phe-Gln-OMe)	76%
CCCCCCCCCCC(=O)N[C@@H](Cc1ccc(O)cc1)C(=O)N[C@@H](Cc1c[nH]cn1)C(=O)N[C@@H](Cc1c[nH]cn1)C(=O)NCCCCN	73%
COC(=O)[C@H](Cc1ccc(O)cc1)NC(=O)CNC(=O)[C@H](Cc1ccc(O)cc1)NC(=O)c1ccc(F)cc1	93%
C[C@@H](O)[C@H](NC(=O)/C=C/c1ccccc1)C(=O)N[C@@H](Cc1ccccc1)C(=O)N[C@@H](CCC(N)=O)C(=O)NC1CCCCC1	75%
CC(C)C[C@H](NC(=O)[C@H](CO)NC(=O)[C@H](Cc1ccccc1)NC(=O)CCc1ccccc1)C(=O)OCCCl	97%
CCCCCCCCCCCOc1ccc(C(=O)N[C@@H](Cc2ccc(O)cc2)C(=O)N[C@@H](Cc2ccc(O)cc2)C(=O)N[C@@H](Cc2c[nH]cn2)C(=O)O)cc1	102%
C=CCCCCCCCCCOC(=O)[C@H](CO)NC(=O)CNC(=O)[C@H](CO)NC(=O)/C=C/c1ccc(F)cc1	57%
CCCCCCCCCC(=O)N[C@@H](Cc1c[nH]cn1)C(=O)N[C@@H](Cc1cnc[nH]1)C(=O)N[C@@H](Cc1ccc(O)cc1)C(=O)OCCN	29%
CCCCCCCCCCCC(=O)N[C@@H](Cc1c[nH]cn1)C(=O)N[C@@H](Cc1c[nH]cn1)C(=O)N[C@@H](CO)C(=O)NCC(O)CO (some centres undefined)	63%
C[C@@H](O)[C@H](NC(=O)C(Br)C(Br)c1ccccc1)C(=O)N[C@@H](Cc1ccccc1)C(=O)N[C@@H](CCC(N)=O)C(=O)Nc1cccc(Br)n1 (some centres undefined)	113%
O=C(N[C@@H](Cc1ccc(O)cc1)C(=O)N[C@@H](Cc1ccc(O)cc1)C(=O)N[C@@H](Cc1ccc(O)cc1)C(=O)OCCCn1ccnc1)c1ccc(F)cc1F	96%
NC(=O)CC[C@H](NC(=O)[C@H](Cc1ccccc1)NC(=O)CNC(=O)CCc1ccccc1)C(=O)O (Hydrocinnamoyl-Gly-Phe-Gln-OH)	94%
O=C(N[C@@H](Cc1c[nH]cn1)C(=O)N[C@@H](Cc1ccc(O)cc1)C(=O)N[C@@H](Cc1ccccc1)C(=O)O)OCc1ccc(OCc2ccccc2)cc1	53%
NC(=O)CC[C@H](NC(=O)[C@H](Cc1ccccc1)NC(=O)[C@H](CO)NC(=O)CCc1ccccc1)C(=O)NC1CCCCC1	99%
CC(C)C[C@H](NC(=O)[C@H](COC(C)(C)C)NC(=O)[C@H](Cc1ccccc1)NC(=O)CCc1ccccc1)C(=O)OCCCl	109%
NCCCC[C@H](NC(=O)CCc1ccccc1)C(=O)N[C@@H](Cc1c[nH]cn1)C(=O)N[C@@H](CO)C(=O)Nc1ccc(F)cc1F	96%
CN(C(=O)[C@@H](Cc1c[nH]cn1)NC(=O)OCc1ccccc1)[C@@H](Cc1ccc(O)cc1)C(=O)N[C@@H](Cc1ccccc1)C(=O)O	34%
CCCCCCCCCCCCCCCC(=O)N[C@@H](Cc1ccc(O)cc1)C(=O)N[C@@H](Cc1ccc(O)cc1)C(=O)N[C@@H](Cc1ccc(O)cc1)C(=O)OC (Palmitoyl-Tyr-Tyr-Tyr-OMe)	49%
C[C@@H](O)[C@H](NC(=O)C(Br)C(Br)c1ccccc1)C(=O)N[C@@H](Cc1ccccc1)C(=O)N[C@@H](CCC(N)=O)C(=O)OCCCl (some centres undefined)	64%

SMILES	inhibition
CON(C)C(=O)[C@H](CC(C)C)NC(=O)[C@H](CO)NC(=O)[C@H](Cc1ccccc1)NC(=O)/C=C/c1ccc(F)cc1	71%
CC[C@H](C)[C@H](NC(=O)c1ccc(-c2ccccc2)cc1)C(=O)N[C@@H](C(=O)N[C@@H](CCC(N)=O)C(=O)O)C(C)C	77%
O=C(N[C@@H](Cc1ccc(O)cc1)C(=O)N[C@@H](Cc1ccc(O)cc1)C(=O)N[C@@H](Cc1ccc(O)cc1)C(=O)Nc1nccs1)c1ccc(F)cc1F	78%
O=C(/C=C/c1ccc(F)cc1)N[C@@H](CO)C(=O)N[C@@H](Cc1ccccc1)C(=O)N[C@@H](CO)C(=O)Nc1ccccc1	73%
COC(=O)[C@H](CO)NC(=O)CNC(=O)[C@H](Cc1ccccc1)NC(=O)c1coc(-c2ccccc2)n1	115%
O=C(CNC(=O)c1coc(-c2ccccc2)n1)N[C@@H](Cc1cn(C(c2ccccc2)(c2ccccc2)c2ccccc2)cn1)C(=O)N[C@@H](Cc1cn(C(c2ccccc2)(c2ccccc2)c2ccccc2)cn1)C(=O)O	91%
CON(C)C(=O)[C@H](CCC(N)=O)NC(=O)[C@H](Cc1ccccc1)NC(=O)[C@@H](NC(=O)/C=C/c1ccccc1)[C@@H](C)O	80%
CCCCCCCCCCC(=O)N[C@@H](Cc1ccc(O)cc1)C(=O)N[C@@H](Cc1c[nH]cn1)C(=O)N[C@@H](Cc1c[nH]cn1)C(=O)NOC(C)(C)C	47%
CCCCCCCCCCCOc1ccc(C(=O)N[C@@H](Cc2ccc(O)cc2)C(=O)N[C@@H](Cc2ccc(O)cc2)C(=O)N[C@@H](Cc2ccc(O)cc2)C(=O)NCCCn2ccnc2)cc1	48%
NC(=O)CC[C@H](NC(=O)[C@H](Cc1ccccc1)NC(=O)CNC(=O)CCc1ccccc1)C(=O)NCc1ccccc1 (Hydrocinnamoyl-Gly-Phe-Gln-NHBn)	85%
O=C(CCc1ccccc1)N[C@@H](CO)C(=O)N[C@@H](Cc1ccccc1)C(=O)N[C@@H](CO)C(=O)NC1CCCCC1	90%
CC#CCOC(=O)[C@H](Cc1ccccc1)NC(=O)[C@H](CC(C)C)NC(=O)[C@@H]1CCCN1C(=O)/C=C/c1ccccc1	107%
CCCCCCCCCCCOc1ccc(C(=O)N[C@@H](Cc2cnc[nH]2)C(=O)N[C@@H](Cc2ccc(O)cc2)C(=O)N[C@@H](Cc2ccccc2)C(=O)NCC(O)CO)cc1 (some centres undefined)	93%
O=C(CNC(=O)c1csc(-c2ccccc2)n1)N[C@@H](Cc1ccccc1)C(=O)N[C@@H](Cc1c[nH]cn1)C(=O)O	70%
CN(C(=O)[C@H](Cc1cnc[nH]1)NC(=O)OCc1ccccc1)[C@@H](Cc1ccc(O)cc1)C(=O)N(C)[C@@H](Cc1ccccc1)C(=O)O (Cbz-His-[NMeY]-[NMeF]-OH)	54%
NCCCC[C@H](NC(=O)c1coc(-c2ccccc2)n1)C(=O)NCC(=O)N[C@@H](Cc1ccc(O)cc1)C(=O)O	100%
COC(=O)COC(=O)[C@H](Cc1ccccc1)N(C)C(=O)[C@H](Cc1ccc(OC)cc1)N(C)C(=O)[C@@H](Cc1ccc(O)cc1)NC(=O)CCc1ccccc1	88%
CCCCCCCCCCC(=O)N[C@@H](Cc1ccc(O)cc1)C(=O)N[C@@H](Cc1c[nH]cn1)C(=O)N[C@@H](Cc1c[nH]cn1)C(=O)O (Undecanoyl-Tyr-His-His-OH)	64%
C[C@H](NC(=O)[C@@H](NC(=O)c1ccc(-c2ccccc2)cc1)[C@@H](C)O)C(=O)N[C@@H](CCC(N)=O)C(=O)NNc1ccccc1	96%
